One may read the inhibition as the share of the control response that was lost under treatment.

Experiment [1] has as its system Escherichia coli. Put plainly: Inhibition of Escherichia coli relA assessed as inhibition of (p)ppGpp synthesis at 1 mM by autoradiography in presence of [alpha32]GTP. The essentials: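 Purified E. coli RelA assayed in vitro with inhibitor at 1 mM.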
Experiment [2] deals with Bacillus subtilis. Nature of the experiment: Inhibition of Bacillus subtilis relA assessed as reduction in (p)ppGpp level at 2 mM incubated for 15 mins prior to SHX addition measured after 5 to 10 mins by autoradiography. In short, it runs like this: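 B. subtilis cells grown with inhibitor at 2 mM. Stringent response then induced by adding serine hydroxamate, and intracellular (p)ppGpp measured afterwards.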

The subject of experiment [3] is Deinococcus radiodurans. Nature of the experiment: Inhibition of Deinococcus radiodurans rel/spo assessed as inhibition of (p)ppGpp synthesis by autoradiography in presence of [alpha32]GTP. In short, it runs like this:
(§1)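 Cell-free assay on purified Rel enzymes (Rel/Spo from D. radiodurans, RelA from E. coli), with inhibitor tested across varying concentrations.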

For experiment [4], the system named is Escherichia coli. Nature of the experiment: Inhibition of Escherichia coli relA assessed as inhibition of (p)ppGpp synthesis by autoradiography in presence of [alpha32]GTP. In short, it runs like this:
as §1

Molecules are shown by their SMILES. The source made the active and inactive calls. The rule behind the calls is not given here.

Regarding `CC(C)C(=O)Nc1nc2c(ncn2[C@H]2C[C@H](OC(=O)N[C@@H](CCC(=O)O)C(=O)O)[C@@H](COC(=O)NCC(=O)O)O2)c(=O)[nH]1`, the inhibition in experiment [1] was 50.4%.

With `CC(C)C(=O)Nc1nc2c(ncn2[C@H]2C[C@H](OC(=O)NCCCCCC(=O)O)[C@@H](COC(=O)NCCCCCC(=O)O)O2)c(=O)[nH]1`, the inhibition in experiment [1] came to 25.6%. Consider `CC(C)C(=O)Nc1nc2c(ncn2[C@H]2C[C@H](OC(=O)NCC(=O)O)[C@@H](COC(=O)NCC(=O)O)O2)c(=O)[nH]1`, for which the inhibition in experiment [1] was found to be 51.1%. In experiment [2], the inhibition entry was “Active”.

Take `CC(C)C(=O)Nc1nc2c(ncn2[C@H]2C[C@H](OC(=O)NCCN(C)C)[C@@H](COC(=O)NCCN(C)C)O2)c(=O)[nH]1`: the inhibition in experiment [1] is 31.2%.

Turning to `CC(C)C(=O)Nc1nc2c(ncn2[C@H]2C[C@H](OC(=O)N(CCCN(C)C)CCCN(C)C)[C@@H](COC(=O)N(CCCN(C)C)CCCN(C)C)O2)c(=O)[nH]1`, in experiment [1], the inhibition came out at 12%.

As to `CC(C)C(=O)Nc1nc2c(ncn2[C@H]2C[C@H](OC(=O)NC(CCC(=O)O)C(=O)O)[C@@H](COC(=O)N[C@@H](CCC(=O)O)C(=O)O)O2)c(=O)[nH]1` (stereo partly drawn), the inhibition in experiment [1] was 50.6%.

As for `CC(C)C(=O)Nc1nc2c(ncn2[C@H]2C[C@H](OC(=O)NC(CCC(=O)O)C(=O)NC(CCC(=O)O)C(=O)O)[C@@H](COC(=O)NC(CCC(=O)O)C(=O)NC(CCC(=O)O)C(=O)O)O2)c(=O)[nH]1` (stereo partly drawn), the inhibition result is “Dose-dependent effect” in experiment [3], 80.4% in experiment [1] and “Dose-dependent effect” in experiment [4]. In addition, the inhibition result in experiment [2] was “Active”. `CC(C)C(=O)Nc1nc2c(ncn2[C@H]2C[C@H](OC(=O)NCC(=O)O)[C@@H](COC(=O)N[C@@H](CCC(=O)O)C(=O)O)O2)c(=O)[nH]1`: in experiment [1], the inhibition came to 52.1%. Regarding `CC(C)C(=O)Nc1nc2c(ncn2[C@H]2C[C@H](OC(=O)NCC(=O)NCC(=O)O)[C@@H](COC(=O)NCC(=O)NCC(=O)O)O2)c(=O)[nH]1`, the inhibition in experiment [1] is 66.3%.

For the origin of these results see ChEMBL document CHEMBL3085669, “Design, synthesis and structure-activity relationship of novel Relacin analogs as inhibitors of Rel proteins” (Eur J Med Chem, 2013).
